Laboratory results taken from ChEMBL document CHEMBL1149538, “A high-throughput assay for O-GlcNAc transferase detects primary sequence preferences in peptide substrates” (Bioorg Med Chem Lett, 2007).
Where a SMILES comes first, the peptide text is derived from it.

Molecular target: T1, UDP-N-acetylglucosamine--peptide N-acetylglucosaminyltransferase 110 kDa subunit (Homo sapiens) (UniProt O15294)
T1 sequence (whole entry): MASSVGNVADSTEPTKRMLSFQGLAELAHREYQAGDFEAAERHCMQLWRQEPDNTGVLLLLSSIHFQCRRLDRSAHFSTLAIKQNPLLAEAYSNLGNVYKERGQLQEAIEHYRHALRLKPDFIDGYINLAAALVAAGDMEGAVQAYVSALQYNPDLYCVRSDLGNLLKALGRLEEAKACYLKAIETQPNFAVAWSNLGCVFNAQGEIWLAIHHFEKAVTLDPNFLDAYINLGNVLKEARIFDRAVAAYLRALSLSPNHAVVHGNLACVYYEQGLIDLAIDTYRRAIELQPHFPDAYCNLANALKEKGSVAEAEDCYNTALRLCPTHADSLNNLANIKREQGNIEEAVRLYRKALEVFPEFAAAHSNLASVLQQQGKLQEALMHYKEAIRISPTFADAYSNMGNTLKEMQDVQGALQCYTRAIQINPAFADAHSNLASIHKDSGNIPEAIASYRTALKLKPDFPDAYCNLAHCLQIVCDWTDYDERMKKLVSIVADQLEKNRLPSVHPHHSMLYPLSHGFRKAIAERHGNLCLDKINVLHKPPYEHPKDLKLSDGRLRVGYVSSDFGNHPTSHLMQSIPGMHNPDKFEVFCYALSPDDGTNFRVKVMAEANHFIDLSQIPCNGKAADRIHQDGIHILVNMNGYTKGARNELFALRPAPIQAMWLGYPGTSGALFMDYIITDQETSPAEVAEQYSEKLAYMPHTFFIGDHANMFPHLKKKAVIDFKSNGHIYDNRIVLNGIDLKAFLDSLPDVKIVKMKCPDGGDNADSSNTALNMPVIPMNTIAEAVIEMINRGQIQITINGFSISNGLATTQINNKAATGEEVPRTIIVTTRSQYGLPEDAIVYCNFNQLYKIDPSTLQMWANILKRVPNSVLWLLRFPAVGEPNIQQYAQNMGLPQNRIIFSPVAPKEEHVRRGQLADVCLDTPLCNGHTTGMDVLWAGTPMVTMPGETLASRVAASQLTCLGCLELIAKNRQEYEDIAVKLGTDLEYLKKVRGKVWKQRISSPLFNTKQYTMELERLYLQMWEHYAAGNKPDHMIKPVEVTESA
Assay: Binding affinity to human OGT expressed in Escherichia coli […] cells assessed as alpha-FLAG-HRP activity relative to alpha-A-crystallin peptide by azido-ELISA
Conditions: BL21-DE3
Summary of the method: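 Biotinylated peptides are reacted at saturating levels with Ni-column-purified human OGT from E. coli BL21(DE3), plus UDP-GlcNAz 62.5 μM, MgCl2 12.5 μM and β-mercaptoethanol 1 mM, for 4 h at 37 °C. Reactions are stopped with pH 4.5 sodium acetate and captured on NeutrAvidin. Product is tagged with phosphine-FLAG, detected by anti-FLAG-HRP/TMB at A450, normalized to the parent peptide after Ala-peptide background subtraction. Data are from 3 experiments, each in triplicate.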

Row | Structure (SMILES) | Activity
1 | CC[C@H](C)[C@H](NC(=O)[C@H](C)N)C(=O)N1CCC[C@H]1C(=O)N[C@@H](C)C(=O)N[C@@H](CO)C(=O)N[C@@H](CCCNC(=N)N)C(=O)N[C@@H](CCC(=O)O)C(=O)N[C@@H](CCC(=O)O)C(=O)N[C@@H](CCCCN)C(=O)O (H-AIPASREEK-OH) | 0.1
2 | CC[C@H](C)[C@H](NC(=O)[C@@H]1CCCN1)C(=O)N1CCC[C@H]1C(=O)N[C@H](C(=O)N[C@@H](CO)C(=O)N[C@@H](CCCNC(=N)N)C(=O)N[C@@H](CCC(=O)O)C(=O)N[C@@H](CCC(=O)O)C(=O)N[C@@H](CCCCN)C(=O)O)C(C)C (H-PIPVSREEK-OH) | 1.8
3 | CC(C)[C@H](NC(=O)[C@@H]1CCCN1C(=O)[C@H](CCC(=O)O)NC(=O)[C@H](C)N)C(=O)N[C@@H](CO)C(=O)N[C@@H](CCCNC(=N)N)C(=O)N[C@@H](CCC(=O)O)C(=O)N[C@@H](CCC(=O)O)C(=O)N[C@@H](CCCCN)C(=O)O (H-AEPVSREEK-OH) | 0.5
4 | CC[C@H](C)[C@H](NC(=O)[C@H](C)N)C(=O)N1CCC[C@H]1C(=O)N1CCC[C@H]1C(=O)N[C@@H](CO)C(=O)N[C@@H](CCCNC(=N)N)C(=O)N[C@@H](CCC(=O)O)C(=O)N[C@@H](CCC(=O)O)C(=O)N[C@@H](CCCCN)C(=O)O (H-AIPPSREEK-OH) | 0.1
5 | CC[C@H](C)[C@H](NC(=O)[C@@H](N)CCC(=O)O)C(=O)N1CCC[C@H]1C(=O)N[C@H](C(=O)N[C@@H](CO)C(=O)N[C@@H](CCCNC(=N)N)C(=O)N[C@@H](CCC(=O)O)C(=O)N[C@@H](CCC(=O)O)C(=O)N[C@@H](CCCCN)C(=O)O)C(C)C (H-EIPVSREEK-OH) | 1
6 | CC[C@H](C)[C@H](NC(=O)[C@H](C)N)C(=O)N1CCC[C@H]1C(=O)N[C@H](C(=O)N[C@@H](CO)C(=O)N[C@@H](CCCNC(=N)N)C(=O)N[C@@H](CCC(=O)O)C(=O)N[C@@H](CCC(=O)O)C(=O)N[C@@H](CCCCN)C(=O)O)C(C)C (H-AIPVSREEK-OH) | 1
7 | CC[C@H](C)[C@H](NC(=O)[C@H](C)N)C(=O)N1CCC[C@H]1C(=O)N[C@H](C(=O)N[C@@H](CO)C(=O)N[C@@H](CCC(=O)O)C(=O)N[C@@H](CCC(=O)O)C(=O)N[C@@H](CCC(=O)O)C(=O)N[C@@H](CCCCN)C(=O)O)C(C)C (H-AIPVSEEEK-OH) | 0
8 | CC[C@H](C)[C@H](NC(=O)[C@H](C)N)C(=O)N1CCC[C@H]1C(=O)N[C@H](C(=O)N[C@@H](CO)C(=O)N[C@@H](CCCNC(=N)N)C(=O)N1CCC[C@H]1C(=O)N[C@@H](CCC(=O)O)C(=O)N[C@@H](CCCCN)C(=O)O)C(C)C (H-AIPVSRPEK-OH) | 4.7
9 | CC[C@H](C)[C@H](NC(=O)[C@H](C)N)C(=O)N1CCC[C@H]1C(=O)N[C@@H](CCCNC(=N)N)C(=O)N[C@@H](CO)C(=O)N[C@@H](CCCNC(=N)N)C(=O)N[C@@H](CCC(=O)O)C(=O)N[C@@H](CCC(=O)O)C(=O)N[C@@H](CCCCN)C(=O)O (H-AIPRSREEK-OH) | 0
10 | CC[C@H](C)[C@H](NC(=O)[C@H](C)N)C(=O)N1CCC[C@H]1C(=O)N[C@H](C(=O)N[C@@H](CO)C(=O)N1CCC[C@H]1C(=O)N[C@@H](CCC(=O)O)C(=O)N[C@@H](CCC(=O)O)C(=O)N[C@@H](CCCCN)C(=O)O)C(C)C (H-AIPVSPEEK-OH) | 0
11 | CC[C@H](C)[C@H](NC(=O)[C@H](C)N)C(=O)N1CCC[C@H]1C(=O)N[C@H](C(=O)N[C@@H](CO)C(=O)N[C@@H](CCCNC(=N)N)C(=O)N[C@@H](C)C(=O)N[C@@H](CCC(=O)O)C(=O)N[C@@H](CCCCN)C(=O)O)C(C)C (H-AIPVSRAEK-OH) | 5
12 | CC(C)[C@H](NC(=O)[C@@H]1CCCN1C(=O)[C@H](C)NC(=O)[C@H](C)N)C(=O)N[C@@H](CO)C(=O)N[C@@H](CCCNC(=N)N)C(=O)N[C@@H](CCC(=O)O)C(=O)N[C@@H](CCC(=O)O)C(=O)N[C@@H](CCCCN)C(=O)O (H-AAPVSREEK-OH) | 0.4
13 | CC[C@H](C)[C@H](NC(=O)[C@H](C)N)C(=O)N1CCC[C@H]1C(=O)N[C@H](C(=O)N[C@@H](CO)C(=O)N[C@@H](CCCNC(=N)N)C(=O)N[C@@H](CCC(=O)O)C(=O)N[C@@H](C)C(=O)N[C@@H](CCCCN)C(=O)O)C(C)C (H-AIPVSREAK-OH) | 0.6
14 | CC[C@H](C)[C@H](N)C(=O)N[C@H](C(=O)N1CCC[C@H]1C(=O)N[C@H](C(=O)N[C@@H](CO)C(=O)N[C@@H](CCCNC(=N)N)C(=O)N[C@@H](CCC(=O)O)C(=O)N[C@@H](CCC(=O)O)C(=O)N[C@@H](CCCCN)C(=O)O)C(C)C)[C@@H](C)CC (H-IIPVSREEK-OH) | 1.6
15 | CC[C@H](C)[C@H](NC(=O)[C@H](C)N)C(=O)N[C@@H](C)C(=O)N[C@H](C(=O)N[C@@H](CO)C(=O)N[C@@H](CCCNC(=N)N)C(=O)N[C@@H](CCC(=O)O)C(=O)N[C@@H](CCC(=O)O)C(=O)N[C@@H](CCCCN)C(=O)O)C(C)C (H-AIAVSREEK-OH) | 0.1
16 | CC[C@H](C)[C@H](NC(=O)[C@H](C)N)C(=O)N1CCC[C@H]1C(=O)N[C@H](C(=O)N[C@@H](CO)C(=O)N[C@@H](CCCNC(=N)N)C(=O)N[C@@H](CCC(=O)O)C(=O)N1CCC[C@H]1C(=O)N[C@@H](CCCCN)C(=O)O)C(C)C (H-AIPVSREPK-OH) | 0.3
17 | CC[C@H](C)[C@H](NC(=O)[C@H](C)N)C(=O)N1CCC[C@H]1C(=O)N[C@H](C(=O)N[C@@H](CO)C(=O)N[C@@H](C)C(=O)N[C@@H](CCC(=O)O)C(=O)N[C@@H](CCC(=O)O)C(=O)N[C@@H](CCCCN)C(=O)O)C(C)C (H-AIPVSAEEK-OH) | 0
18 | CC(C)[C@H](NC(=O)[C@@H]1CCCN1C(=O)[C@@H]1CCCN1C(=O)[C@H](C)N)C(=O)N[C@@H](CO)C(=O)N[C@@H](CCCNC(=N)N)C(=O)N[C@@H](CCC(=O)O)C(=O)N[C@@H](CCC(=O)O)C(=O)N[C@@H](CCCCN)C(=O)O (H-APPVSREEK-OH) | 0.1
19 | CC[C@H](C)[C@H](NC(=O)[C@H](CCC(=O)O)NC(=O)[C@H](CCCNC(=N)N)NC(=O)[C@H](CO)NC(=O)[C@@H](NC(=O)[C@@H]1CCCN1C(=O)[C@@H](NC(=O)[C@H](C)N)[C@@H](C)CC)C(C)C)C(=O)N[C@@H](CCCCN)C(=O)O (H-AIPVSREIK-OH) | 0.1
20 | CC[C@H](C)[C@H](NC(=O)[C@H](C)N)C(=O)N1CCC[C@H]1C(=O)N[C@H](C(=O)N[C@@H](CO)C(=O)N[C@@H](CCCNC(=N)N)C(=O)N[C@@H](CCC(=O)O)C(=O)N[C@@H](CCCNC(=N)N)C(=O)N[C@@H](CCCCN)C(=O)O)C(C)C (H-AIPVSRERK-OH) | 0.2
21 | CC[C@H](C)[C@H](NC(=O)[C@H](C)N)C(=O)N[C@@H](CCC(=O)O)C(=O)N[C@H](C(=O)N[C@@H](CO)C(=O)N[C@@H](CCCNC(=N)N)C(=O)N[C@@H](CCC(=O)O)C(=O)N[C@@H](CCC(=O)O)C(=O)N[C@@H](CCCCN)C(=O)O)C(C)C (H-AIEVSREEK-OH) | 0
22 | CC[C@H](C)[C@H](NC(=O)[C@H](C)N)C(=O)N1CCC[C@H]1C(=O)N[C@@H](CCC(=O)O)C(=O)N[C@@H](CO)C(=O)N[C@@H](CCCNC(=N)N)C(=O)N[C@@H](CCC(=O)O)C(=O)N[C@@H](CCC(=O)O)C(=O)N[C@@H](CCCCN)C(=O)O (H-AIPESREEK-OH) | 0.2
23 | CC[C@H](C)[C@H](NC(=O)[C@H](CO)NC(=O)[C@@H](NC(=O)[C@@H]1CCCN1C(=O)[C@@H](NC(=O)[C@H](C)N)[C@@H](C)CC)C(C)C)C(=O)N[C@@H](CCC(=O)O)C(=O)N[C@@H](CCC(=O)O)C(=O)N[C@@H](CCCCN)C(=O)O (H-AIPVSIEEK-OH) | 0.1
24 | CC(C)[C@H](NC(=O)[C@@H]1CCCN1C(=O)[C@H](CCCNC(=N)N)NC(=O)[C@H](C)N)C(=O)N[C@@H](CO)C(=O)N[C@@H](CCCNC(=N)N)C(=O)N[C@@H](CCC(=O)O)C(=O)N[C@@H](CCC(=O)O)C(=O)N[C@@H](CCCCN)C(=O)O (H-ARPVSREEK-OH) | 0
25 | CC[C@H](C)[C@H](NC(=O)[C@@H]1CCCN1C(=O)[C@@H](NC(=O)[C@H](C)N)[C@@H](C)CC)C(=O)N[C@@H](CO)C(=O)N[C@@H](CCCNC(=N)N)C(=O)N[C@@H](CCC(=O)O)C(=O)N[C@@H](CCC(=O)O)C(=O)N[C@@H](CCCCN)C(=O)O (H-AIPISREEK-OH) | 0.3
26 | CC[C@H](C)[C@H](NC(=O)[C@@H](N)CCCNC(=N)N)C(=O)N1CCC[C@H]1C(=O)N[C@H](C(=O)N[C@@H](CO)C(=O)N[C@@H](CCCNC(=N)N)C(=O)N[C@@H](CCC(=O)O)C(=O)N[C@@H](CCC(=O)O)C(=O)N[C@@H](CCCCN)C(=O)O)C(C)C (H-RIPVSREEK-OH) | 2
